Test results from ChEMBL document CHEMBL1212767, “In vitro and in vivo activities of 1-hydroxy-2-alkyl-4(1H)quinolone derivatives against Toxoplasma gondii” (Antimicrob Agents Chemother, 2010).
The source made the active and inactive calls. The calls are words filed in the database; no cut-off is given here.

Legend:
Toxoplasma gondii [1] = test: Antimicrobial activity against GFP-expressing Toxoplasma gondii type 1 RH strain ip infected in NMRI mouse assessed as decrease in infected peritoneal cells in peritoneal cavity lavage at 32 mg/kg, ip administered 3 days postinfection for 5 days; type: functional, organism-based; parameters: dose 32 mg/kg
In short: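 Female NMRI mice infected i.p. with GFP-expressing RH tachyzoites. From day 3 post-infection, drug was given i.p. at 32 mg/kg/day for 5 days. Vehicle was ethanol-DMSO (1:1), sonicated at 70°C, then diluted with an equal volume of PBS. Vehicle-treated mice served as controls. On day 8, peritoneal lavage cells were fixed in 3.7% formaldehyde, and the percentage of GFP-infected cells was measured by flow cytometry. Data pooled from three experiments.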

Toxoplasma gondii [2] = test: (§1) Antimicrobial activity against Toxoplasma gondii type 2 ME49 strain orally infected in ip dosed IRF-8 deficient mouse brain assessed as decrease in inflammatory foci administered for 5 days after 3 days post 28 day 400 mg/dl sulfadiazine dosing by quantitative PCR analysis; type: functional, organism-based
In short: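 Same ME49 chronic model: sulfadiazine 400 mg/dl for 28 days, then daily drug for 5 days starting 3 days after withdrawal, four mice per group, repeated three times. Brain inflammatory foci were graded as mean inflammatory scores using a previously described scoring method.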

Toxoplasma gondii [3] = test: Antimicrobial activity against Toxoplasma gondii type 1 RH strain infected in human foreskin fibroblasts monolayer assessed as inhibition of parasite replication after 24 hrs by phase-contrast microscopy; type: functional, organism-based
Toxoplasma gondii [4] = test: as §1, with “Toxoplasma DNA level measured per 250 ng total DNA” for “inflammatory foci”, “analysis (Rbv = 134 +/- 226.1 pg DNA)” for “analysis”; type: functional
In short: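 Chronic model: mice infected with ME49; sulfadiazine 400 mg/dl given from day 2 for 28 days to allow cyst formation. Three days after withdrawal, mice received drug daily for 5 days, in groups of four, repeated three times. On day 39, brain parasite load was measured by qPCR as pg T. gondii DNA per 250 ng total DNA.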

Toxoplasma gondii [5] = test: Antimicrobial activity against GFP-expressing Toxoplasma gondii type 1 RH strain ip infected in NMRI mouse assessed as decrease in parasite DNA level in liver at 32 mg/kg, ip administered 3 days postinfection for 5 days by quantitative PCR analysis; type: functional, organism-based; parameters: dose 32 mg/kg
In short: (§2)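 Same i.p.-infected NMRI model and dosing regimen; liver and lung collected on day 8. Parasite DNA was quantified by qPCR targeting the T. gondii cryptic gene, using 250 ng total DNA, 2 mM MgCl2, 1 μM each primer and 0.2 μM each hybridization probe. Cycling: 50 cycles of 95°C, 52°C and 72°C. Standard curve of 250 to 2.5 pg parasite DNA run each time; crossing points by second-derivative method.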

Toxoplasma gondii [6] = test: Antimicrobial activity against GFP-expressing Toxoplasma gondii type 1 RH strain ip infected in NMRI mouse assessed as decrease in parasite DNA level in lungs at 32 mg/kg, ip administered 3 days postinfection for 5 days by quantitative PCR analysis; type: functional, organism-based; parameters: dose 32 mg/kg; in short: as §2
Toxoplasma gondii [7] = test: Antimicrobial activity against Toxoplasma gondii type 1 RH strain infected in human foreskin fibroblasts monolayer assessed as inhibition of parasite replication at 1 uM after 24 hrs by phase-contrast microscopy; type: functional
In short: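 Confluent human foreskin fibroblast monolayers infected with RH tachyzoites, then exposed to compound (top concentration 1 μM) or DMSO control for 24 h. Read-out was the average number of parasites per vacuole-type count, relative to control.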

SMILES	Activity (Toxoplasma gondii [1])	Activity (Toxoplasma gondii [2])	IC50 (Toxoplasma gondii [3]) [nM]	Activity (Toxoplasma gondii [4]) [pg]	Activity (Toxoplasma gondii [5])	Activity (Toxoplasma gondii [6])	inhibition (Toxoplasma gondii [3])	inhibition at 1 µM (Toxoplasma gondii [7]) [%]
CCCCCCCCCCCCc1c(C)n(O)c2ccccc2c1=O	Active	Active	0.8	6.7	Active	Active	–	–
O=C1C(O)=C([C@H]2CC[C@H](c3ccc(Cl)cc3)CC2)C(=O)c2ccccc21 [ATOVAQUONE]	–	Active	–	0.8	Active	Active	–	–
CCCCCCCCCCCCc1cc(=O)c2cc(OCCN(C)C)ccc2n1O	–	–	–	–	–	–	inactive	–
CCCCCCCCCCCCc1cc(=O)c2ccccc2n1O	Active	–	4.2	–	Active	–	–	–
CCCCCCCCCCCCc1c(C)c(=O)c2ccccc2n1O [COMPOUND A]	Active	Active	0.4	–	Active	–	–	–
CCCCCCCCCCCCc1c(C)n(O)c2ccc(OCCN(C)C)cc2c1=O	–	–	–	–	–	–	–	38
